# Assay results: ChEMBL document CHEMBL4513216, “Probing the Open Global Health Chemical Diversity Library for Multistage-Active Starting Points for Next-Generation Antimalarials” (ACS Infect Dis, 2020)
# Test: Toxicity liver stage against HepG2, at 10uM
# Format: cell-based
# Set-up: test concentration 10 uM, cell line HepG2-A16-CD81EGFP
# Conditions: human, HepG2-A16-CD81EGFP cells; read-out: INHIBITION
# Procedure, shortened: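 Uninfected HepG2-A16-CD81EGFP cells, 3 × 10^3 per well, 1536-well, plated on prespotted compound at 10 μM final, parasite-free screening media added to match infected plates; puromycin 10 μM positive, DMSO 0.5% negative; run in parallel with 48 h PbLuc assay at 37 °C, 5% CO2; viability by CellTiter-Glo luminescence, normalized to controls.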
row,Compound,cytotoxicity at 10 µM
1,COCCN1CCc2onc(C(c3ccccc3)c3ccccc3)c2C1,-7.35%
2,CNC(=O)[C@@H](C)NC(=O)c1cc(-c2ccc(F)cc2)c(C)s1,-5.2%
3,CSc1ncnc(NCc2ccccc2F)c1C#N,1.67%
4,Cc1nn(C)c(C)c1C1CCCN1Cc1nc(N)c2ccccc2n1 (configuration not stated),-16%
5,CN(C)c1cc(C(=O)N2CCCCC2Cn2cccn2)ccn1 (configuration not stated),-23%
6,CC(C)c1cc(N2CCC[C@H](N)C2)n2nccc2n1,-5.42%
7,Cc1ccc(N2CCCC(NCc3cscn3)C2)nn1 (configuration not stated),-7.2%
8,N#Cc1cccnc1N1CCCC(CO)(Cc2ccccc2F)C1 (configuration not stated),4.01%
9,CCn1cc(S(=O)(=O)Nc2cccnc2-n2cccn2)nc1C,3.21%
10,Cn1cc(CN2CCC3(CCCN(C(=O)c4cnccn4)C3)C2)cn1 (configuration not stated),-131%
11,CCc1nc(CN2CCCN(C(=O)CCc3ccco3)CC2)cs1,1.42%
12,CC1CCCCN1CCNC(=O)c1ccccc1N1CCOCC1 (configuration not stated),-4.14%
13,CC(C)(C)NC(=O)NC(=O)CNc1c(F)cccc1N1CCCC1,12.2%
14,CN(C)C1CCC2(CCN(Cc3nccn3C)CC2)c2ccccc21 (configuration not stated),5.64%
15,CSCCN1C(=O)CC(C)(c2ccc(Br)cc2)C1=O (configuration not stated),-8.98%
16,Cc1ccc(Cl)cc1N1CCC(CNC(=O)Cn2cccn2)C1 (configuration not stated),-6.72%
17,COc1cccc(S(=O)(=O)NC(=O)CC2CCCC2)c1,3.13%
18,Cc1nc(N(C)C)ncc1C(=O)N[C@H]1Cc2ccccc2[C@@H]1N,1.81%
19,O=C1N(c2cccnc2)CCC12CCCN(Cc1cccnc1)C2 (configuration not stated),0.951%
20,Cc1cccc(CNCC2COC3(CCCCC3)O2)c1C (configuration not stated),-139%
21,CC(NC(=O)NCCCO)c1ccc(-c2ccncc2)cc1 (configuration not stated),6.93%
22,CC(C)CN1CCN(Cc2nc3ccccc3[nH]2)[C@H]2CS(=O)(=O)C[C@H]21,14.4%
23,Cc1cccc(CS(=O)(=O)CC(=O)N(C)Cc2ccccc2F)c1,-2.71%

row,Compound,cytotoxicity at 10 µM
1,COCC1CN(C(=O)c2ccco2)Cc2nccn2C1 (configuration not stated),-107%
2,CC(C)c1nc(N2CCC(N3CCSCC3)CC2)c2cnn(C)c2n1,-136%
3,CCOCC1CN(C(=O)COc2ccccc2C)Cc2ncn(C)c21 (configuration not stated),0.78%
4,Cc1c(-c2cccs2)nn2c(=O)c3c([nH]c12)CN(C(=O)C1CC1)C3,-4.02%
5,COc1cc(N2CCC(c3nccn3Cc3ccccc3)CC2)ncn1,5.44%
6,CC(C)CC(=O)N1CCC2(CC1)OCCO2,4.37%
7,Cc1noc(C)c1CC(=O)NCC1(O)CCCN(c2ccccn2)C1 (configuration not stated),-2.03%
8,c1cnn(Cc2cn3c(n2)CN(Cc2nccs2)CC3)c1,2.76%
9,CN1CC(=O)N(c2ccccc2)CC12CCN(C(=O)c1cccs1)C2 (configuration not stated),-79.3%
10,CN(C)C(=O)c1ccc2c(c1)N(C)C(CC(=O)NCCOCCO)CO2 (configuration not stated),-7.96%
11,CC(CNS(C)(=O)=O)Oc1cccc(Cl)c1 (configuration not stated),4.6%
12,CSCc1cc(F)ccc1CNCc1cccc(O)c1,-3.58%
13,Cc1cc(C(=O)N2CCC3(CC2)CC(c2cccnc2)C(=O)N3C)no1 (configuration not stated),1.48%
14,CCCc1nnc2sc(C3CCN(C4CCN(C)CC4)CC3)nn12,-10.6%
15,O=C(c1cc(CC2(NCC3CCCCC3)COC2)no1)N1CCCCC1,5.35%
16,Fc1cnc(N2CCn3c(CN4CCCC4)nnc3C2)nc1,-145%
17,COc1ccccc1C(=O)Nc1c(F)c(C(=O)NCCC(C)C)nn1C,-11.1%
18,CC(C)SCC(=O)NCc1cc2n(n1)CCCN(C1CCCCC1)C2,2.37%
19,Cc1ccc(-n2nnc(CC(=O)N3CCOCC3)c2C)cc1,-12.9%
20,CCNC(=O)CN1CCCN(C(=O)C2CCCc3[nH]ncc32)CC1 (configuration not stated),4%
21,COCC(NC(=O)c1cccnc1)c1cccc(C(F)(F)F)c1 (configuration not stated),-12.9%
22,Cc1cnn(CC2CN(c3ncnc4ccccc34)CCO2)c1 (configuration not stated),6.57%
23,Cn1ccc(C(=O)N2CCN(c3cc(C#N)ccn3)CC2)cc1=O,-14.2%

row,Compound,cytotoxicity at 10 µM
1,O=C(NCCc1nc(C2CC2)no1)[C@H]1CNC[C@H](C(=O)N2CCCC2)C1,-107%
2,c1ccc(CN2CCOC3(COCCN(c4ncccn4)C3)C2)nc1 (configuration not stated),8.28%
3,CC(C)(C)n1ncc2c1NC(=O)CC2c1ccc(C#N)cc1 (configuration not stated),-1.26%
4,Cc1ccc(N2CC(c3nccc(C)n3)C2)nn1,8.82%
5,O=C(O)c1cc(S(=O)(=O)Nc2cccc3c2OCCO3)c(Cl)cc1F,-7.08%
6,CC(C)CC(=O)N1C[C@@H]2CCN(c3cnccn3)C[C@@H]2C1,3.44%
7,COc1ccc(Cn2cc(C(=O)N(C)CCN(C)C)nn2)cc1,7.13%
8,Cc1ccc(N2CC3(COCCN(Cc4cccnc4)C3)OCC2=O)s1 (configuration not stated),2.39%
9,Cc1nc(N(C)C2CCCCC2)ncc1C(C)NC(=O)c1cscn1 (configuration not stated),-134%
10,COc1ccc(C)cc1Nc1nc2c(C)nn(C)c2c(=O)n1C,3.96%
11,Cc1oc(-c2ccco2)nc1CC(=O)N1CCN(CC(C)(C)O)CC1,0.626%
12,CCCC(NC(=O)c1cnccn1)c1nnc2ccccn12 (configuration not stated),11.1%
13,CN(Cc1noc2c1CCCC2)C(=O)CN1C(=O)COc2ccccc21,-55.1%
14,Cc1nn(C)c(C)c1C1CCCN1C(=O)CCCn1cccn1 (configuration not stated),-0.685%
15,CCc1nnc2n1CCN(C(=O)CCc1ccc3c(c1)OCO3)C2,-2.62%
16,Cc1nn(-c2ccccn2)c(C)c1[C@@H]1C=C[C@@H](NC(=O)CCC(=O)O)C1,4.59%
17,CC1CCN(C(=O)c2cccc3ncccc23)CC1,4.21%
18,CCN(C(=O)c1cnc(-c2ccc3c(c2)OCO3)s1)C1CC1,-0.839%
19,Clc1cnccc1N1CCCOCC1,-0.625%
20,CCCC1CCCN(Cc2csc(-c3cnn(C)c3)n2)CC1 (configuration not stated),-1.47%
21,CNC(=O)CN1CCC(CN(C)Cc2ccccc2N(C)C)CC1,-6.23%
22,COc1cc(COCC2CCN(Cc3ccccn3)CC2)cc(OC)c1,-3.36%
23,CN(Cc1nccn1CC(F)(F)F)C(=O)c1cccc(C#N)c1,5.4%

row,Compound,cytotoxicity at 10 µM
1,C=C(C)COc1cccc(C(=O)N(C)C(C)c2ccncn2)c1 (configuration not stated),-50%
2,CCC(=O)N1CC[C@H]2[C@H](C[C@@H](Cn3cccn3)N2c2nccs2)C1,5.68%
3,CC(C)N(C)[C@@H]1CCN(C(=O)c2ccc[nH]2)[C@H]1Cc1cnn(C)c1,-72%
4,C[C@@H]1CN(CC(C)(C)N2CCCCC2)CC[C@@]1(O)C1CC1,-4.6%
5,O=C(CCCc1ccccn1)N1CCC(n2cccc2)CC1,4.59%
6,CC(NCc1ccccn1)c1cc2c(cc1Br)OCCO2 (configuration not stated),2.65%
7,Cc1cc2n(n1)CC(CNCCNC(=O)c1ccc(F)cc1)CN2 (configuration not stated),6.15%
8,CCC[C@H]1CN(Cc2ccc(N(C)C)nc2)C[C@@H]1NC(=O)CSC,7.78%
9,CC(C)c1nnc2n1CC(CNc1cnc3ccccc3n1)CC2 (configuration not stated),-37.1%
10,CN(CC1CCOCC1)C(=O)NCCCN1CCCCC1,0.105%
11,CS(=O)(=O)NC1CCN(C(=O)NCCc2ccccc2F)CC1,-3.83%
12,COc1cc(CN(C)C(=O)NCCNC(=O)C2CC2)ccc1SC,-3.73%
13,CCC(NC1CCCC1)c1ccc(S(C)(=O)=O)cc1 (configuration not stated),-3.37%
14,c1ccc(C2CCN(c3ncnc4c3CCNC4)CC2)cc1,5.03%
15,O=C(CCNC(=O)c1ccoc1)Nc1cc(F)ccc1F,-12.8%
16,CCC(=O)N(CCN(C)C)Cc1ccc(F)c(F)c1,-4.38%
17,Cc1cc2cc(CNC3CCN(CC(=O)N(C)C)CC3)oc2cc1C,-5.95%
18,Cc1nn(C)c2nc(N3CCNC(=O)C3C(C)C)sc12 (configuration not stated),-10%
19,Cn1ccnc1-c1ccc(NCc2cn3c(n2)SCC3)nn1,-0.641%
20,CC1CCN(CC2(O)CCCN(Cc3cccc(F)c3F)C2=O)CC1 (configuration not stated),0.801%
21,Cc1ccc(NC2CCN(C(=O)c3ccnc(N(C)C)c3)CC2)nn1,3.97%
22,COc1cc(C)c(C(C)NC(=O)c2cccnc2N(C)C)cc1OC (configuration not stated),1.25%
23,CNC(=O)[C@@]12CCC3(CCN(C(C)=O)CC3)[C@@H]1CN(S(C)(=O)=O)C2,-3.61%

row,Compound,cytotoxicity at 10 µM
1,Cc1cc(C)n(-c2cncc(NCCNC(=O)CC3CCCC3)n2)n1,-5.71%
2,CCN1CCC2(CC1)CN(C(C)=O)c1ccc(C)cc12,3.98%
3,CSCCC(Nc1nc(C)cc(C)n1)C(=O)NCC1CCOCC1 (configuration not stated),-3.45%
4,O=C(CCC1CCCC1)N1CCC(c2ncc3c(n2)CCNC3)CC1,-3.91%
5,Cc1cc(Cc2ccccc2C)cc(C2CCCNC2)n1 (configuration not stated),-3.59%
6,CS(=O)(=O)c1cccc(OCC(=O)N2CCCC2c2ccccc2Cl)c1 (configuration not stated),4.36%
7,CCn1ncnc1C1CC(=O)NCc2nc(N3CCCC3)sc21 (configuration not stated),-2.4%
8,COc1cccc(-c2cc(NCCO)nc3[nH]ccc23)n1,4.46%
9,CN(Cc1ccccc1)C(=O)CCN1C[C@H](C2CC2)[C@@H](N(C)C)C1,-1.21%
10,CCOC(=O)N1CCC(NC(C)Cc2cc(C)n[nH]2)CC1 (configuration not stated),-2.65%
11,O=c1[nH]c(N2CCOCC2)nc2c1CN(Cc1cccnc1)CC2,12.3%
12,C=C(C)COc1ccccc1CNCCc1cc(O)nc(C)n1,-1.6%
13,O=C(CCNC(=O)C1=Cc2ccccc2OC1)Nc1cccnc1,-0.956%
14,COC(C)(C)CNC(=O)N1CCCC1c1c(C)n[nH]c1C (configuration not stated),1.76%
15,Cc1nc(CNC2CCN(Cc3ccccc3)C2)sc1C (configuration not stated),2.86%
16,CC(=O)N(C)CC(=O)Nc1cc(C(F)(F)F)c[nH]c1=O,4.57%
17,CNc1nc(C)c(C(=O)N2C[C@@H](C(=O)O)[C@H](C3CC3)C2)s1,4.29%
18,CC(C)c1cc(NC(CO)CO)n2nccc2n1,6.33%
19,O=C(C1CC1)N(CCc1ccccc1)C1CCOC1 (configuration not stated),-6.93%
20,CCC(C)N1CCC(Oc2ccc(C(=O)NCCN(C)C)cc2Cl)CC1 (configuration not stated),-2.09%
